Key:
[1] = molecular target: Calcium/calmodulin-dependent protein kinase type 1 (Homo sapiens) (UniProt Q14012); assay: Binding affinity to wild-type human full length CAMK1 (M1 to L370 residues) expressed in Escherichia coli BL21 at 1 uM by Kinomescan method relative to control
[2] = molecular target: Serine/threonine-protein kinase mTOR (Homo sapiens) (UniProt P42345); assay: Binding affinity to wild-type human partial length MTOR (L1382 to W2549 residues) expressed in HEK293 cells at 1 uM by Kinomescan method relative to control; type: cell-based
[3] = test system: Tyrosine-protein kinase ABL1 (Homo sapiens), P00519 [F317L]; assay: Binding affinity to human phosphorylated ABL1 F317L mutant (S229 to K512 residues) expressed in HEK293 cells at 1 uM by Kinomescan method relative to control; type: cell-based
Chain of Tyrosine-protein kinase ABL1 (Homo sapiens), P00519 [F317L] (P00519 whole entry F317L, the tested form may be a part): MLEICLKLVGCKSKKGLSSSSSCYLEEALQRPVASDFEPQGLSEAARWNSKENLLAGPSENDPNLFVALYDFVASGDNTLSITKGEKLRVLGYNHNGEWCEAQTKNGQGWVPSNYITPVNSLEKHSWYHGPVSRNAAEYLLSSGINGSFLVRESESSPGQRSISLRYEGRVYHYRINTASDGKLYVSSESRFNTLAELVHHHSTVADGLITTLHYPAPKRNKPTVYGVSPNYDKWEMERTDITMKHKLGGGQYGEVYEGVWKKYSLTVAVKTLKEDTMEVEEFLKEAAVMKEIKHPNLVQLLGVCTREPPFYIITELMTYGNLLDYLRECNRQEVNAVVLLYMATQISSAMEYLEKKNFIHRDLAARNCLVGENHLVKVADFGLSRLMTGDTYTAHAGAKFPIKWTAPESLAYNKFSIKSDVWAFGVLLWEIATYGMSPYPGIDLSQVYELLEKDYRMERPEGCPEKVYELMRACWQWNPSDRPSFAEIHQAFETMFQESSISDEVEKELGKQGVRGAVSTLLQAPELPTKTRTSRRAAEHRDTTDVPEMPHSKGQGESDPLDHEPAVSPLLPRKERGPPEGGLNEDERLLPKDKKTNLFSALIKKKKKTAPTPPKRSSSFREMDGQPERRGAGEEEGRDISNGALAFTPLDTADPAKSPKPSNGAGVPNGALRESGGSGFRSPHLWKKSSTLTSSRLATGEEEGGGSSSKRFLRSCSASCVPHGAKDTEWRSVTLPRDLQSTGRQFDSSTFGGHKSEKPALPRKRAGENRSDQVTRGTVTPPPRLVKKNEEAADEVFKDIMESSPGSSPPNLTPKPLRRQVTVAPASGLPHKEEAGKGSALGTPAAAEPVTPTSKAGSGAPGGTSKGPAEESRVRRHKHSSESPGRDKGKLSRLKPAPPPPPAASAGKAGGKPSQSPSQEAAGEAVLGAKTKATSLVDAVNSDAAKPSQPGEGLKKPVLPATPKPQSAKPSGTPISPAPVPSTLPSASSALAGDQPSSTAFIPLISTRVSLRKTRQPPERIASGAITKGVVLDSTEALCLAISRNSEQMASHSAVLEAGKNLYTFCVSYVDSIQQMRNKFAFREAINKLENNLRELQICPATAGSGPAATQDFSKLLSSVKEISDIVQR

[4] = molecular target: Platelet-derived growth factor receptor beta (Homo sapiens) (UniProt P09619); assay: Binding affinity to wild-type human partial length PDGFRB (V582 to Y1009 residues) expressed in Escherichia coli BL21 at 1 uM by Kinomescan method relative to control
[5] = test system: Hepatocyte growth factor receptor (Homo sapiens), P08581 [M1250T]; assay: Binding affinity to human partial length MET M1250T mutant (D1010 to S1367 residues) expressed in Escherichia coli BL21 at 1 uM by Kinomescan method relative to control
[6] = molecular target: Serine/threonine-protein kinase PAK 2 (Homo sapiens) (UniProt Q13177); assay: Binding affinity to wild-type human partial length PAK2 (P151 to R525 residues) expressed in Escherichia coli BL21 at 1 uM by Kinomescan method relative to control
[7] = molecular target: 5'-AMP-activated protein kinase catalytic subunit alpha-2 (Homo sapiens) (UniProt P54646); assay: Binding affinity to wild-type human partial length AMPK alpha2 (M1 to E306 residues) expressed in Escherichia coli BL21 at 1 uM by Kinomescan method relative to control
Procedure, shortened: (§1)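 Kinome-wide competition binding panel run by an outside provider, with each compound tested at a single concentration. Activity is read against the kinase panel.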

[8] = molecular target: Serine/threonine-protein kinase Nek6 (Homo sapiens) (UniProt Q9HC98); assay: Binding affinity to wild-type human full length NEK6 (M8 to T313 residues) expressed in Escherichia coli BL21 at 1 uM by Kinomescan method relative to control; procedure, shortened: as §1
[9] = molecular target: Ephrin type-A receptor 6 (Homo sapiens) (UniProt Q9UF33); assay: Binding affinity to wild-type human partial length EPHA6 (Y700 to E1046 residues) expressed in Escherichia coli BL21 at 1 uM by Kinomescan method relative to control
[10] = molecular target: Casein kinase I isoform delta (Homo sapiens) (UniProt P48730); assay: Binding affinity to wild-type human full length CSNK1D (M1 to K409 residues) expressed in Escherichia coli BL21 at 1 uM by Kinomescan method relative to control
Procedure, shortened: (§2)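 Run as one kinome-wide competition binding panel with each compound at a single fixed concentration. Results were plotted as a kinome-wide selectivity map.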

[11] = molecular target: MAP kinase-interacting serine/threonine-protein kinase 2 (Homo sapiens) (UniProt Q9HBH9); assay: Binding affinity to wild-type human partial length MKNK2 (G63 to S388 residues) expressed in HEK293 cells at 1 uM by Kinomescan method relative to control; type: cell-based
[12] = test system: Mast/stem cell growth factor receptor Kit (Homo sapiens), P10721 [V559D]; assay: Binding affinity to human partial length KIT V559D mutant (Y545 to D952 residues) expressed in Escherichia coli BL21 at 1 uM by Kinomescan method relative to control
[13] = molecular target: Cyclin-dependent kinase-like 1 (Homo sapiens) (UniProt Q00532); assay: Binding affinity to wild-type human full length CDKL1 (M1 to I358 residues) expressed in HEK293 cells at 1 uM by Kinomescan method relative to control; type: cell-based; procedure, shortened: as §2
[14] = molecular target: RAC-gamma serine/threonine-protein kinase (Homo sapiens) (UniProt Q9Y243); assay: Binding affinity to wild-type human partial length AKT3 expressed in Escherichia coli BL21 at 1 uM by Kinomescan method relative to control; procedure, shortened: as §1
[15] = molecular target: Serine/threonine-protein kinase 36 (Homo sapiens) (UniProt Q9NRP7); assay: Binding affinity to wild-type human partial length STK36 (M1 to T271 residues) expressed in Escherichia coli BL21 at 1 uM by Kinomescan method relative to control
[16] = molecular target: Calcium/calmodulin-dependent protein kinase type II subunit gamma (Homo sapiens) (UniProt Q13555); assay: Binding affinity to wild-type human partial length CAMK2G (R9 to A303 residues) expressed in Escherichia coli BL21 at 1 uM by Kinomescan method relative to control
[17] = molecular target: LIM domain kinase 1 (Homo sapiens) (UniProt P53667); assay: Binding affinity to wild-type human full length LIMK1 (M1 to D647 residues) expressed in Escherichia coli BL21 at 1 uM by Kinomescan method relative to control; procedure, shortened: as §2
Chain of LIM domain kinase 1 (Homo sapiens) (P53667 whole entry, looked up, the tested form may be a part): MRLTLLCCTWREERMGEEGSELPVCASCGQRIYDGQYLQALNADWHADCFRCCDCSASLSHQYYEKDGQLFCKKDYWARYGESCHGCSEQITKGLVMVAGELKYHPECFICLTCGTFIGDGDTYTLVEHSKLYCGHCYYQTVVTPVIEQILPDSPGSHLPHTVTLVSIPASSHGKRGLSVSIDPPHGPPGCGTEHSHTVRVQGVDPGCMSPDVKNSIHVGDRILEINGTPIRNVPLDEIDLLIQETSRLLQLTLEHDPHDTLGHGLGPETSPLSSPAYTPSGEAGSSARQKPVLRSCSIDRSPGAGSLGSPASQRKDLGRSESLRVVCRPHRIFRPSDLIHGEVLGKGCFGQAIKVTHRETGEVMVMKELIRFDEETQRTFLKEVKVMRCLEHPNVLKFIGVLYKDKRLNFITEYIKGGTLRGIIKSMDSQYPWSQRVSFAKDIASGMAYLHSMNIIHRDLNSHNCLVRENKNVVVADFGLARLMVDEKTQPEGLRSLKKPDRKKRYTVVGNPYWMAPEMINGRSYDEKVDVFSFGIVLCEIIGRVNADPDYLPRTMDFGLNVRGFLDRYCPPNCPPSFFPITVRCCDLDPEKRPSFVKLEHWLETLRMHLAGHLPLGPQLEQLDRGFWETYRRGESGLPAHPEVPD

HEK293 = assay: Binding affinity to wild-type Mycobacterium tuberculosis partial length PKNB (M1 to G279 residues) expressed in HEK293 cells at 1 uM by Kinomescan method relative to control; type: cell-based
[18] = molecular target: Serine/threonine-protein kinase 32C (Homo sapiens) (UniProt Q86UX6); assay: Binding affinity to wild-type human partial length YANK3 (M68 to G486 residues) expressed in Escherichia coli BL21 at 1 uM by Kinomescan method relative to control
[19] = molecular target: Serine/threonine-protein kinase STK11 (Homo sapiens) (UniProt Q15831); assay: Binding affinity to wild-type human full length LKB1 (M1 to Q433 residues) expressed in Escherichia coli BL21 at 1 uM by Kinomescan method relative to control; procedure, shortened: as §2
[20] = molecular target: Tyrosine-protein kinase SYK (Homo sapiens) (UniProt P43405); assay: Binding affinity to wild-type human partial length SYK (D354 to N635 residues) expressed in Escherichia coli BL21 at 1 uM by Kinomescan method relative to control
[21] = molecular target: Serine/threonine-protein kinase 10 (Homo sapiens) (UniProt O94804); assay: Binding affinity to wild-type human partial length LOK (E16 to V314 residues) expressed in Escherichia coli BL21 at 1 uM by Kinomescan method relative to control
[22] = molecular target: 1-phosphatidylinositol 3-phosphate 5-kinase (Homo sapiens) (UniProt Q9Y2I7); assay: Binding affinity to wild-type human partial length PIKFYVE (F1512 to C2098 residues) expressed in HEK293 cells at 1 uM by Kinomescan method relative to control; type: cell-based
Chain of 1-phosphatidylinositol 3-phosphate 5-kinase (Homo sapiens) (Q9Y2I7 whole entry, the tested form may be a part): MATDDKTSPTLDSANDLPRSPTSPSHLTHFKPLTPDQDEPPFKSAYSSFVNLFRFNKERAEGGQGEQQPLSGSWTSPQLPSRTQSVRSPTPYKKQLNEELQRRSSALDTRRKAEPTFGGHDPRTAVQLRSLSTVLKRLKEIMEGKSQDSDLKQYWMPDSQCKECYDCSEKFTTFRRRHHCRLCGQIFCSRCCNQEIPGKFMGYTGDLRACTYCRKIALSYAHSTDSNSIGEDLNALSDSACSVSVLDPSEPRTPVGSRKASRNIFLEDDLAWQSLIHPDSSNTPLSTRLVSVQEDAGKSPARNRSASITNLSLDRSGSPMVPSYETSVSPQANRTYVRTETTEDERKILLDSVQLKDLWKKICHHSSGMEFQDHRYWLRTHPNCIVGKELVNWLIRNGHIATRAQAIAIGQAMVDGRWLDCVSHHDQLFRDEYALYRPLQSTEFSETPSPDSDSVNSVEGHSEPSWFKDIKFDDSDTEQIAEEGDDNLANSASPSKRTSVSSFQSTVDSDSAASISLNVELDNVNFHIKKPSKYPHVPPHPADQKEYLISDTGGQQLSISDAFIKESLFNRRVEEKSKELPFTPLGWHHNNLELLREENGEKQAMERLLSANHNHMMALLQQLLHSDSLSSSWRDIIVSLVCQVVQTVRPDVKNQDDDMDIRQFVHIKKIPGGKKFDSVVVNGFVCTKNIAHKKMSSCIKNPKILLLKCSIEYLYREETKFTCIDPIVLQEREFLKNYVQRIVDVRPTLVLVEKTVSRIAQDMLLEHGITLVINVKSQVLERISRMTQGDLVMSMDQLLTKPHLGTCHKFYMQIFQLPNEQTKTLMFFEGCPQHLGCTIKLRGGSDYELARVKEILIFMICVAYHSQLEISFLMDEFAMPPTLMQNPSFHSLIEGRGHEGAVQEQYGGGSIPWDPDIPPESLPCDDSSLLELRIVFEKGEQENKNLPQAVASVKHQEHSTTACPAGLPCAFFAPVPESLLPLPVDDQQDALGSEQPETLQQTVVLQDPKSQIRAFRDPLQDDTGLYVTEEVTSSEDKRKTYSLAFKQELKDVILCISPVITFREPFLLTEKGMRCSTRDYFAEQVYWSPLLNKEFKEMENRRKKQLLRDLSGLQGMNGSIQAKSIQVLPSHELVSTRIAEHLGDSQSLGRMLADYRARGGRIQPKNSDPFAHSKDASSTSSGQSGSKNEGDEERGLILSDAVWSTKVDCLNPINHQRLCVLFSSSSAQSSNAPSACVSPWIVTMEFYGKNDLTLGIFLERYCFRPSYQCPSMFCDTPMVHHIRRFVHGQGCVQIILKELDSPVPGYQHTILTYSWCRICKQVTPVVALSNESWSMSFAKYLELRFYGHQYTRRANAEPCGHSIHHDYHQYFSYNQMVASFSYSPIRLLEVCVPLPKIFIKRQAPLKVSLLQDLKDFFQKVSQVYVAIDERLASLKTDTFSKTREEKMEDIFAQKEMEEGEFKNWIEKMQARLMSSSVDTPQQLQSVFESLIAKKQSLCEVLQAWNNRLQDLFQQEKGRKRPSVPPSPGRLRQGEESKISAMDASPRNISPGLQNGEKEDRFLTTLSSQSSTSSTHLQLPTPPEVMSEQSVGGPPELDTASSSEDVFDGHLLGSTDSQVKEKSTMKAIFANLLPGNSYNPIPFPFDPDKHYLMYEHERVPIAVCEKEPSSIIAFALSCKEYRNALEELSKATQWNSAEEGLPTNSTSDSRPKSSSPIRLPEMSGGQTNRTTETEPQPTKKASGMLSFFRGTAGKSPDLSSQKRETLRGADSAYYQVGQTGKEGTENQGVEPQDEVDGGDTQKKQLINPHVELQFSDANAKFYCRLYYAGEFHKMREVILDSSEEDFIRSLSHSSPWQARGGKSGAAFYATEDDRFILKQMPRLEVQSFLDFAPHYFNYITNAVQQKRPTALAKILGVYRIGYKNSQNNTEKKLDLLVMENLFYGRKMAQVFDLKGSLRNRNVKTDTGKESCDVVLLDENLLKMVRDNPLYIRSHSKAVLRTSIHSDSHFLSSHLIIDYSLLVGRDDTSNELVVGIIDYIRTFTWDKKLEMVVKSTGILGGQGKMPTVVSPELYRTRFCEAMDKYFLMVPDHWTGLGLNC

[23] = molecular target: Mitogen-activated protein kinase kinase kinase 19 (Homo sapiens) (UniProt Q56UN5); assay: Binding affinity to wild-type human partial length YSK4 (T1019 to H1328 residues) expressed in HEK293 cells at 1 uM by Kinomescan method relative to control; type: cell-based
[24] = molecular target: Ephrin type-A receptor 1 (Homo sapiens) (UniProt P21709); assay: Binding affinity to wild-type human partial length EPHA1 (V588 to I913 residues) expressed in Escherichia coli BL21 at 1 uM by Kinomescan method relative to control
Chain of Ephrin type-A receptor 1 (Homo sapiens) (P21709 whole entry, the tested form may be a part): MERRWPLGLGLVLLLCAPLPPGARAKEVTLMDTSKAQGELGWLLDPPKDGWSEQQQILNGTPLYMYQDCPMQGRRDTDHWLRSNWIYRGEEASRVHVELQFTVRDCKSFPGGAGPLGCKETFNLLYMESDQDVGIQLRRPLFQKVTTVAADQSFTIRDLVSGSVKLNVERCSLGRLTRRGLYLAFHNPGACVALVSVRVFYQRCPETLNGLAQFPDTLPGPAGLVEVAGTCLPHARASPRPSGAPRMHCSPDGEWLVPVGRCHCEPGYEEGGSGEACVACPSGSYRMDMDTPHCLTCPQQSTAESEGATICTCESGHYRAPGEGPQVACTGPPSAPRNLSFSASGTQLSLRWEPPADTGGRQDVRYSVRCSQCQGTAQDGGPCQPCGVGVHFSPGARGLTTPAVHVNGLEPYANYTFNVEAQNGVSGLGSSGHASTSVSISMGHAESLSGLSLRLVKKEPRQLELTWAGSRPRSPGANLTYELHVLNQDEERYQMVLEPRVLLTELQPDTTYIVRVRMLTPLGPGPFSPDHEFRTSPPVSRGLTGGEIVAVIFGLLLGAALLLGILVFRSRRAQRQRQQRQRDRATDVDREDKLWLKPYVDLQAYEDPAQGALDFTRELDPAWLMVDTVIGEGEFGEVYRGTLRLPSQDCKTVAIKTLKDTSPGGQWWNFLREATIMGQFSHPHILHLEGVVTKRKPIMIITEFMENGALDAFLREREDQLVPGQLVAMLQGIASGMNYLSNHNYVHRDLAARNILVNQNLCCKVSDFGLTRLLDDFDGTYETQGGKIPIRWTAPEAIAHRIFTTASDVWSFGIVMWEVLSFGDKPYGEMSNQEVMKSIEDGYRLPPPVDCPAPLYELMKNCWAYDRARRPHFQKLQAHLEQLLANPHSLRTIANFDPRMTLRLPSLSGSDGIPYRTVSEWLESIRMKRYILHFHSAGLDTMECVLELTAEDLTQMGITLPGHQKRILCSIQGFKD

CCC(=O)Nc1ccc(C(=O)Nc2ccc(Nc3ncc4c(n3)N(C)c3ccc(C)cc3C(=O)N4C)cc2)cc1
Activity [1]: 90% | Activity [2]: 100% | Activity [3]: 100% | Activity [4]: 84% | Activity [5]: 93% | Activity [6]: 99% | Activity [7]: 100% | Activity [8]: 96% | Activity [9]: 76% | Activity [10]: 95% | Activity [11]: 84% | Activity [12]: 94% | Activity [13]: 88% | Activity [14]: 100% | Activity [15]: 93% | Activity [16]: 97% | Activity [17]: 70% | Activity (HEK293): 68% | Activity [18]: 100% | Activity [19]: 94% | Activity [20]: 87% | Activity [21]: 78% | Activity [22]: 98% | Activity [23]: 77% | Activity [24]: 100%

C=CC(=O)Nc1ccc(C(=O)Nc2ccc(Nc3ncc4c(n3)N(C)c3ccc(C)cc3C(=O)N4C)cc2)cc1
Activity [1]: 88% | Activity [2]: 87% | Activity [3]: 92% | Activity [4]: 94% | Activity [5]: 93% | Activity [6]: 86% | Activity [7]: 88% | Activity [8]: 98% | Activity [9]: 86% | Activity [10]: 86% | Activity [11]: 66% | Activity [12]: 97% | Activity [13]: 92% | Activity [14]: 83% | Activity [15]: 100% | Activity [16]: 100% | Activity [17]: 100% | Activity (HEK293): 94% | Activity [18]: 100% | Activity [19]: 93% | Activity [20]: 74% | Activity [21]: 100% | Activity [22]: 100% | Activity [23]: 72% | Activity [24]: 97%

From ChEMBL document CHEMBL4184148 (Bioorg Med Chem Lett, 2017)
